# According to publication PMC3900310 (Annals of Clinical and Translational Neurology, 2013):
# Like-named read-outs stand apart in the source and are kept apart here.
# Legend:
# [1] = tested on: ROCK1; conditions: read-out: ROCK1 IC50; cited from earlier work
# [2] = tested on: cortical perfusion during dMCAO; experiment: Distal middle cerebral artery occlusion; type: in vivo, mice; conditions: 200 mg/kg 90 min before dMCAO, laser speckle flowmetry
# Method in brief: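 Male mice (25–30 g) given test compound or vehicle (0.4% methylcellulose) by orogastric gavage. […] Mice were intubated, mechanically ventilated and femoral-artery catheterized for blood pressure and blood sampling. Cortical perfusion was imaged by laser speckle through intact skull. Per-pixel CBF was taken relative to preischemic baseline. Areas with residual CBF ≤20%, 21–30% and 31–40% were thresholded.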
# [3] = tested on: focal cerebral ischemia (transient fMCAO)
# [4] = Systemic physiological parameters; type: in vivo, mice; conditions: 200 mg/kg
# [5] = Pharmacokinetic study: plasma and brain concentrations after oral gavage; type: in vivo, mice; conditions: for AUC(0-t) / Cmax / k el: male, C57BL/6, mouse, po
# Method in brief: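 Male mice received 100 or 200 mg/kg twice daily by orogastric gavage, five doses. Each time point, from just before the last dose, used a separate group (n = 5). Jugular blood went into K3 EDTA tubes and was spun at 1000 g for 3 min at 4°C. Brains were harvested after saline perfusion. Samples were stored at −80°C and assayed by high-resolution MS. Noncompartmental analysis used best-fit λz, plus one-compartment zero- or first-order models. Brain/plasma exposure was taken as the AUC ratio.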
# [6] = healthy volunteers; ref Surface Logix, Brighton, MA; cited from earlier work
# [7] = tested on: focal cerebral ischemia (permanent fMCAO)
# [8] = target: recombinant ROCK2 (Homo sapiens, UniProt O75116); experiment: Recombinant ROCK2 radiometric enzyme assay; type: biochemical; conditions: versus ATP (Fig. 1B)
# Chain of recombinant ROCK2 (O75116 92-354 limits assumed): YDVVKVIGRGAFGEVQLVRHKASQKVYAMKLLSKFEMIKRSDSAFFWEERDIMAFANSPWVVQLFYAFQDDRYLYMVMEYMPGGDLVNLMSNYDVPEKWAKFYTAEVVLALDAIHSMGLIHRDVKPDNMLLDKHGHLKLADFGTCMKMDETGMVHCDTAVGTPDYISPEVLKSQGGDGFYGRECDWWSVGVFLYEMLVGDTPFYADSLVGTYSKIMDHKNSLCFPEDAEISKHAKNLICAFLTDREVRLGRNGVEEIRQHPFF
# [9] = tested on: endothelial cells; conditions: cited from earlier work
# [10] = tested on: ROCK2; conditions: read-out: ROCK2 IC50; cited from earlier work
# [11] = target: recombinant ROCK1 (Homo sapiens, UniProt Q13464); experiment: Recombinant ROCK1 radiometric enzyme assay; type: biochemical; conditions: concentrations up to 10 μmol/L, recombinant enzyme system
# Chain of recombinant ROCK1 (Q13464 76-338 limits assumed): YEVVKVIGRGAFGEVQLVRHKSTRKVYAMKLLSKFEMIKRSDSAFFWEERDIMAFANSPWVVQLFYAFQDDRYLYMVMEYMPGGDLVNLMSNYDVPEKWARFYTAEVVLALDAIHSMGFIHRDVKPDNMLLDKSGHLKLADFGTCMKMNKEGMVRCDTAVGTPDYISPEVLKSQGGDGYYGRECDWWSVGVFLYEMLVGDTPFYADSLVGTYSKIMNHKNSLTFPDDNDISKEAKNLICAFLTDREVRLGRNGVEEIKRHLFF
# [12] = tested on: ROCK activity (MYPT1 phosphorylation); experiment: MYPT1 Thr696 phosphorylation in brain and heart after systemic administration; type: in vivo, mice; conditions: 10 mg/kg, intraperitoneal
# [13] = aged (12 months) mice, 1 h postischemic onset, 200 mg/kg
# [14] = diabetic (db/db) mice, 1 h postischemic onset, 200 mg/kg
# [15] = dose response, 24 h preischemic onset, 100 mg/kg every 12 h
# [16] = dose response, 24 h preischemic onset, 200 mg/kg every 12 h
# [17] = dose response, 24 h preischemic onset, 300 mg/kg every 12 h
# [18] = female mice, 1 h postischemic onset, 200 mg/kg
# [19] = therapeutic window, 1 h postischemic onset, 200 mg/kg
# [20] = therapeutic window, 3 h postischemic onset, 200 mg/kg
# [21] = therapeutic window, 6 h postischemic onset, 200 mg/kg
# [22] = plasma, one-compartment first-order kinetic absorption model, 100 mg/kg
# [23] = permanent ischemia, 1 h postischemic onset, 200 mg/kg, sacrifice at 24 h
structure (smiles),measurement,setting,value
CC(C)NC(=O)COc1cccc(-c2nc(Nc3ccc4[nH]ncc4c3)c3ccccc3n2)c1 [KD025],IC50,[1],24 µM
same,area of perfusion defect versus vehicle,[2],significantly reduced
same,tissue loss in the ipsilateral hemisphere versus vehicle,"[3]; 200 mg/kg twice a day for 36 h starting 1 h after ischemia onset, measured 4 weeks after ischemia",significantly reduced
same,efficacy on infarct volume,"[3]; 200 mg/kg, treatment started 6 h after ischemia onset",completely lost
same,infarct volume reduction,"[3]; 200 mg/kg, treatment starting 1 h after onset of fMCAO",34%
same,infarct volume reduction,"[3]; 200 mg/kg, treatment starting 3 h after onset of fMCAO",26%
same,adverse effects observed,[3]; 300 mg/kg dose level,increased incidence of vomiting and respiratory difficulties
same,infarct volume reduction,"[3]; aged (12 months) male mice, 200 mg/kg starting 1 h after fMCAO",34%
same,Mortality,[3]; [13],2/8
same,Weight loss,[3]; [13],3.4 ± 0.6 g
same,Mortality,[3]; [14],0/8
same,Weight loss,[3]; [14],3.8 ± 0.3 g
same,Mortality,[3]; [15],0/6
same,Weight loss,[3]; [15],4.3 ± 0.6 g
same,Mortality,[3]; [16],1/8
same,Weight loss,[3]; [16],3.5 ± 0.4 g
same,Mortality,[3]; [17],2/9
same,Weight loss,[3]; [17],4.5 ± 0.5 g
same,infarct volume reduction,"[3]; female mice, 200 mg/kg starting 1 h after fMCAO",42%
same,Mortality,[3]; [18],0/9
same,Weight loss,[3]; [18],3.5 ± 0.4 g
same,effect on infarct volume in combination with atorvastatin,"[3]; mouse, in vivo",did not show an additive or synergistic effect
same,therapeutic window of efficacy,"[3]; mouse, in vivo",at least 3 h
same,"neurological deficits, 5-point scoring system","[3]; preischemic treatment, assessed at 48 h prior to sacrifice",ameliorated
same,Mortality,[3]; [19],1/9
same,Weight loss,[3]; [19],5.7 ± 0.2 g
same,Mortality,[3]; [20],0/15
same,Weight loss,[3]; [20],5.2 ± 0.2 g
same,Mortality,[3]; [21],1/8
same,Weight loss,[3]; [21],5.6 ± 0.3 g
same,"incidence of hemorrhagic transformation, semi-quantitative grading",[3]; transient fMCAO model (Fig. S1),did not detect an increase
same,infarct volume reduction,"[3]; type 2 diabetic db/db mice, 200 mg/kg starting 1 h after fMCAO",32%
same,arterial blood pressure lower compared with vehicle,[4],8%
same,HR,"[4]; N = 5 mice, mean ± SEM",618 ± 19 bpm
same,pCO2,"[4]; N = 5 mice, mean ± SEM",29 ± 2 mmHg
same,pO2,"[4]; N = 5 mice, mean ± SEM",135 ± 13 mmHg
same,BP,"[4]; N = 5 mice, mean ± SEM, P = 0.06 versus vehicle",77 ± 3 mmHg
same,pH,"[4]; arterial, N = 5 mice, mean ± SEM",7.36 ± 0.02
same,λ2 (slope of the log-linear terminal phase),"[5]; brain, non-compartmental analysis, 100 mg/kg every 12 h, five doses, oral gavage",0.31 1/h
same,A (absorption),"[5]; brain, one-compartment first-order kinetic absorption model, 100 mg/kg",0.67 µg/mL
same,AUC(0-t),"[5]; brain, 100 mg/kg",2280 ng·h/mL
same,Cmax,"[5]; brain, 100 mg/kg",540 ng/mL
same,k el,"[5]; brain, 100 mg/kg",8.89e-05 s⁻¹
same,AUC(0-t),"[5]; plasma, 100 mg/kg",42300 ng·h/mL
same,Cmax,"[5]; plasma, 100 mg/kg",7280 ng/mL
same,k el,"[5]; plasma, 100 mg/kg",5e-05 s⁻¹
same,A (absorption),[5]; [22],9.16 µg/mL
same,Ka (absorption rate constant),[5]; [22],2.23 h⁻¹
same,V,[5]; [22],11.90 L
same,side effects in phase I study,[6],no major side effects
same,efficacy on infarct volume in permanent ischemia,"[7]; 200 mg/kg starting 1 h after permanent fMCAO, infarct volume at 24 h",lost its efficacy
same,Mortality,[7]; [23],6/15
same,Weight loss,[7]; [23],3.5 ± 0.3 g
same,mode of ROCK2 inhibition,[8],competitive with ATP
same,effect on ROCK1 enzymatic activity,[11],little effect
O=c1[nH]ccc2c(S(=O)(=O)N3CCCNCC3)cccc12 [hydroxyfasudil],"ROCK activity measured by MYPT1 phosphorylation, relative to effect of KD025",[12],comparable
